Experimental data reported in ChEMBL document CHEMBL1123812, “Pyrroloisoquinoline antidepressants. 2. In-depth exploration of structure-activity relationships” (J Med Chem, 1987).
The source made the active and inactive calls.

Tests used:
Mus musculus [1] = assay: Ability to antagonise intraperitoneal administration; weakly active (>=10% and <=30% antagonism) at 30 mg/kg is represented as >30; type: functional; conditions: ip
Summary of the method: (§1)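 Nonfasted male Swiss Webster mice, 18–24 g, ten per dose level and in saline controls. Test compound given ip 30 min before tetrabenazine 32 mg/kg ip; dose expressed as free base. Motor activity and ptosis scored. Control response ≤90% corrected by Abbott's formula.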

Mus musculus [2] = organism: Mus musculus; assay: Antagonism of tetrabenazine (TBZ)-induced depression measured in mice by motor activity; type: functional; conditions: Mus musculus; read-out: ED50; summary of the method: as §1
Mus musculus [3] = organism: Mus musculus; assay: Gross behavioral effects ascertained in mice; W indicates weak stimulant or depressant activity of little significance.; type: functional, organism-based
Summary of the method: (§2)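 Male Swiss Webster mice, 18–24 g, three per dose, given ip doses of 1, 3, 10, 30, 100 and 300 mg/kg. Observed for gross behavior and held for 4 days. Scored as weak (W), stimulant (S), depressant (D) or convulsant (C).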

[4] = target: Sodium-dependent dopamine transporter (Rattus norvegicus) (UniProt P23977); assay: Ability to inhibit the uptake of [3H]dopamine (DA) 0.1 uM concentration at rat brain synaptosomes; type: functional, subcellular
Summary of the method: (§3)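 Male Wistar rat brain synaptosomes (P2 fraction): hypothalamus for NE, striatum for DA, cerebral cortex for 5-HT. Buffer is Tris- or HEPES-buffered salt medium with glucose, ascorbate and nialamide, pH 7.4 at 37 °C. Preincubated 10 min at 37 °C with compound. Uptake started with [3H]NE 100–300 nM, [3H]DA 50–300 nM or [3H]5-HT 100–200 nM, incubated 3 min (DA) or 6–10 min (NE, 5-HT). Blanks held on ice. Filtered, counted by scintillation.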

[5] = target: Norepinephrine transporter (Rattus norvegicus) (UniProt Q9WTR4); assay: Ability to inhibit the uptake of [3H]norepinephrine (NE) 0.1 uM concentration at rat brain synaptosomes; type: functional, subcellular; summary of the method: as §3
[6] = target: Sodium-dependent serotonin transporter (Rattus norvegicus) (UniProt P31652); assay: Ability to inhibit the uptake of [3H]- serotonin(5-HT) 0.1 uM concentration at rat brain synaptosomes; type: functional, subcellular; summary of the method: as §3
[7] = target: Sodium-dependent dopamine transporter (Rattus norvegicus, UniProt P23977); assay: Inhibition of the uptake of tritiated dopamine (DA) in rat synaptosomes; type: subcellular, Brain
Mus musculus [8] = assay: (§4) Ability to antagonise intraperitoneal dose; inactive (<10% antagonism) at 30 mgjkg is represented as I-30.; type: functional, organism-based; summary of the method: as §1
[9] = target: Serotonin 2 (5-HT2) receptor (Rattus norvegicus, UniProt P30994+P08909+P14842); assay: Binding affinity towards 5-hydroxytryptamine 2 receptor; type: protein assay
D(1A) dopamine receptor = D(1A) dopamine receptor (Rattus norvegicus, UniProt P18901); assay: Binding affinity towards Dopamine receptor D1
D(2) dopamine receptor = D(2) dopamine receptor (Rattus norvegicus, UniProt P61169); assay: Binding affinity towards Dopamine receptor D2
Mus musculus [10] = organism: Mus musculus; assay: Antagonism of tetrabenazine (TBZ)-induced depression in mice measured for ptosis; type: functional; conditions: Mus musculus; read-out: ED50; summary of the method: as §1
[11] = target: Muscarinic acetylcholine receptor (Rattus norvegicus) (UniProt P08482+P08483+P08485+P08911+P10980); assay: Binding affinity towards Muscarinic acetylcholine receptor at 1.0 uM concentration; type: protein assay
[12] = target: Serotonin 1 (5-HT1) receptor (Rattus norvegicus) (UniProt P28564+P30940+P19327+P28565); assay: Binding affinity towards serotonin S1 receptor at 1.0 uM; type: protein assay
Summary of the method: (§5)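 Rat brain crude synaptic membranes in 20 mM NaHEPES pH 7.5. Ligands: α1 cortex […] 0.4 nM, nonspecific with (-)-NE 100 μM, 30 min at 25 °C. […] D2 striatum [3H]spiperone 0.05 nM with (+)-butaclamol 1 μM, 45 min at 37 °C. S1 cortex [3H]5-HT 1 nM plus glutathione and MgCl2, with 5-HT 10 μM, 20 min at 37 °C. […] Samples filtered on GF/B and counted.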

[13] = target: Norepinephrine transporter (Rattus norvegicus, UniProt Q9WTR4); assay: Inhibition of uptake of tritiated norepinephrine (NE) in rat synaptosomes; type: subcellular, Brain
[14] = target: T1, Adrenergic receptor alpha-1 (Rattus norvegicus, UniProt P15823+P23944+P43140); assay: Binding affinity towards alpha-1 adrenergic receptor; type: protein assay
T1 sequence (P15823 whole entry): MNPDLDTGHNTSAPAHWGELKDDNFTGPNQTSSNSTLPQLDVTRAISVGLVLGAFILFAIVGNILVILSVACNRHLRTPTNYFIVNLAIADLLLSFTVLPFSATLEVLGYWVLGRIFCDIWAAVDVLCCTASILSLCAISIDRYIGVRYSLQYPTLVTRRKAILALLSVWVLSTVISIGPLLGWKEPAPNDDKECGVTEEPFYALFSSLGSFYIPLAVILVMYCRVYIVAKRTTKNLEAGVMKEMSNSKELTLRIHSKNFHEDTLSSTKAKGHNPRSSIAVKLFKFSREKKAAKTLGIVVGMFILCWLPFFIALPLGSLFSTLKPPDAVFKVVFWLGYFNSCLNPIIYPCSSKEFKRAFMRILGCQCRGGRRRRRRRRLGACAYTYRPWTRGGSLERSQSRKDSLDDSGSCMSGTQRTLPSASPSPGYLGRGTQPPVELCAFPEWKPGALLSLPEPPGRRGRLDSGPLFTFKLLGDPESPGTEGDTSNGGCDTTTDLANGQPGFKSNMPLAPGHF
T1 sequence (P23944 whole entry): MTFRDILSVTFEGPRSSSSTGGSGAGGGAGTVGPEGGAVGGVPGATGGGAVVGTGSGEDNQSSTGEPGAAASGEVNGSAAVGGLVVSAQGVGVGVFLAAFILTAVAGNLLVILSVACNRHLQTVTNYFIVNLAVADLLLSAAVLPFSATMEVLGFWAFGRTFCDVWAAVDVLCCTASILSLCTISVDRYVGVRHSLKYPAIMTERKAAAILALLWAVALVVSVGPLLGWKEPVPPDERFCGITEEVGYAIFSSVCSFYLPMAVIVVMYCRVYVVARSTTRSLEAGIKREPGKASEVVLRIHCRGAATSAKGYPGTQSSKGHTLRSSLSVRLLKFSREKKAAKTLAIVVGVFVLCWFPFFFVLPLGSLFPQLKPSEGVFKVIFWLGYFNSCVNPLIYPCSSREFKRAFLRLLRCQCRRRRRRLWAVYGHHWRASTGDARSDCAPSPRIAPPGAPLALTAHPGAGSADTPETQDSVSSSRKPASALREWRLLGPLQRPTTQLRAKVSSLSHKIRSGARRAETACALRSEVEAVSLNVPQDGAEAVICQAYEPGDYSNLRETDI
T1 sequence (P43140 whole entry): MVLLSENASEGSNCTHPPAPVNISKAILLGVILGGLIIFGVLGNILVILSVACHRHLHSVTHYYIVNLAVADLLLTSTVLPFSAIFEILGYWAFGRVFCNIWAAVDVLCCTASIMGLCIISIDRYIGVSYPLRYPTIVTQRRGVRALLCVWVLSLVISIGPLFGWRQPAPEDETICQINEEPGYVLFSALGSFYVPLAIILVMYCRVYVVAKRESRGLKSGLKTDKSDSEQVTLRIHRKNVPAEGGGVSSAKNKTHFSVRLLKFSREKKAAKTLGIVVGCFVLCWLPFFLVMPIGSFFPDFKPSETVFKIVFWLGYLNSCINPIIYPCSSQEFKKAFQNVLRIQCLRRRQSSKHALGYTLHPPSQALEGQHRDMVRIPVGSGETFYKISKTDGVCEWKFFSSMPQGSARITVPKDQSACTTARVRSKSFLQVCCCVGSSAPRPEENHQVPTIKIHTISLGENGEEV

[15] = target: Adrenergic receptor alpha-2 (Rattus norvegicus) (UniProt P22086+P19328+P22909); assay: Binding affinity towards alpha-2 adrenergic receptor at 1.0 uM concentration; type: protein assay
Mus musculus [16] = assay: Ability to antagonise intraperitoneal dose; inactive (<10% antagonism) at 30 mg/kg is represented as I-30.; type: functional, organism-based; parameters: dose 30 mg/kg; summary of the method: as §1
Mus musculus [17] = assay: as §4; type: functional, organism-based; summary of the method: as §1; remark: listed apart in the source
Mus musculus [18] = organism: Mus musculus; assay: Gross behavioral effects ascertained in mice; W/C indicates weak stimulant or depressant activity of little significance/ overt convulsant; type: functional, organism-based
Summary of the method: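 Male Swiss Webster albino mice, 18–24 g, three per dose, given ip 1, 3, 10, 30, 100 and 300 mg/kg. Gross behaviour observed and held 4 days. Estimated LD50 range from lethality count on day 4. Scored as weak stimulant/depressant, significant stimulant, significant depressant or overt convulsant.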

Rattus norvegicus [19] = organism: Rattus norvegicus; assay: Ability to inhibit the uptake of tritiated dopamine (DA) 1 uM concentration; type: functional
Summary of the method: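 Rat brain synaptosomal [3H]dopamine uptake: striatal P2 fraction, test compound at 1.00 μM. Preincubated at 37 °C, then 50–300 nM [3H]DA for 3 min. Blanks on ice. Filtration and scintillation counting; percent inhibition of control uptake.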

[20] = target: Serotonin 2 (5-HT2) receptor (Rattus norvegicus) (UniProt P30994+P08909+P14842); assay: Binding affinity towards 5-hydroxytryptamine 2 receptor at 1.0 uM concentration; type: protein assay; summary of the method: as §5
[21] = target: D(2) dopamine receptor (Rattus norvegicus) (UniProt P61169); assay: Binding affinity towards dopamine receptor D2 at 1.0 uM concentration; summary of the method: as §5
Mus musculus [22] = organism: Mus musculus; assay: Gross behavioral effects ascertained in mice; S indicates significant stimulant properties.; type: functional, organism-based; summary of the method: as §2
Rattus norvegicus [23] = organism: Rattus norvegicus; assay: Ability to inhibit the uptake of tritiated norepinephrine (NE) at 0.1 uM concentration; type: functional; summary of the method: as §3
[24] = target: Sodium-dependent serotonin transporter (Rattus norvegicus) (UniProt P31652); assay: Inhibition of tritiated serotonin(5-HT) uptake at 0.1 uM concentration; type: functional; summary of the method: as §3
Mus musculus [25] = organism: Mus musculus; assay: Gross behavioral effects ascertained in mice; C indicates overt convulsant; type: functional, organism-based; summary of the method: as §2

Chain of D(1A) dopamine receptor (P18901 whole entry): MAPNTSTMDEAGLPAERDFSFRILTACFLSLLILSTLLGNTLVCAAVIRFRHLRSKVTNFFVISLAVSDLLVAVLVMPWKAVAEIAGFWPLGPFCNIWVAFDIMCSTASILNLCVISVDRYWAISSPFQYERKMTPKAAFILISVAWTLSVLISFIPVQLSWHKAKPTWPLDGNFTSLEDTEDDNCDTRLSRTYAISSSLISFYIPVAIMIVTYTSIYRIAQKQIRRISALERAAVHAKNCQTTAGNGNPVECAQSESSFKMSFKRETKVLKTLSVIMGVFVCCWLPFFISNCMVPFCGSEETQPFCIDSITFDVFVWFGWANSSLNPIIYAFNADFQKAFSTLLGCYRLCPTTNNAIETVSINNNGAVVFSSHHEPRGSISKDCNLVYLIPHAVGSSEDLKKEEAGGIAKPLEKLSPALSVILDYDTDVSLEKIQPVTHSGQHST
Chain of Sodium-dependent serotonin transporter (Rattus norvegicus) (P31652 whole entry): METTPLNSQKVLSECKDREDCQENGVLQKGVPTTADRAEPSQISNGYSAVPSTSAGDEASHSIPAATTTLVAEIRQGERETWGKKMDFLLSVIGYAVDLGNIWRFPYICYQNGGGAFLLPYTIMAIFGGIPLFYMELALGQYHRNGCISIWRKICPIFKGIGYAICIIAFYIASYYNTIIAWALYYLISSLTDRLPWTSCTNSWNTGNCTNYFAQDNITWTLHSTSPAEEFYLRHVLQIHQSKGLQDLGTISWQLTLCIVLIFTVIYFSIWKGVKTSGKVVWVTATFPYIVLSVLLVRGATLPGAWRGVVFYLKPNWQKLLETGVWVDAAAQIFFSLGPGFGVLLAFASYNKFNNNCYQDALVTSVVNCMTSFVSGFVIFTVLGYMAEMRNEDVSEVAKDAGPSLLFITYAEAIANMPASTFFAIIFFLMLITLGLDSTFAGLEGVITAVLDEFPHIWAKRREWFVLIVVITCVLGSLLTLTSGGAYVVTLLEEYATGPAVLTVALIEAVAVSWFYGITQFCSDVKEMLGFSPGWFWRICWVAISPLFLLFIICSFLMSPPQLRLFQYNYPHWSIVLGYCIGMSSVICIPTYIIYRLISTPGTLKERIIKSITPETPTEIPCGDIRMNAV
Chain of Norepinephrine transporter (Q9WTR4 whole entry): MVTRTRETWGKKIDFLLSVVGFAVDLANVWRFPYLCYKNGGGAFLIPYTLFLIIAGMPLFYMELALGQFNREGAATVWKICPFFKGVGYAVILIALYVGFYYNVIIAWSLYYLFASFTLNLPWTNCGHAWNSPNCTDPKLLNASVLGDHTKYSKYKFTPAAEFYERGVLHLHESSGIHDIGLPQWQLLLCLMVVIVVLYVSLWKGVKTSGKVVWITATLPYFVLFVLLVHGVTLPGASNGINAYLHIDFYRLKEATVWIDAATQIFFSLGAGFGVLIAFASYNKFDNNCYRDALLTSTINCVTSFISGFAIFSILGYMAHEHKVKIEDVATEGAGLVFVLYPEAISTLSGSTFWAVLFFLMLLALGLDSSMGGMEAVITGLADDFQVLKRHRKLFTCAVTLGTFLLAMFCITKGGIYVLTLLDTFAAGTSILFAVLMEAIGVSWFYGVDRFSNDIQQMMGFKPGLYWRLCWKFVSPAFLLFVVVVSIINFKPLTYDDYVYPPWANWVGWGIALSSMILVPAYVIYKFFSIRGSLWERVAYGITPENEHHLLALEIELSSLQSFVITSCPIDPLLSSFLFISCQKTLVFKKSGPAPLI
Chain of Norepinephrine transporter (Rattus norvegicus) (Q9WTR4 as listed by the source): as the sequence (Q9WTR4 whole entry) above
Chain of Sodium-dependent dopamine transporter (Rattus norvegicus) (P23977 whole entry): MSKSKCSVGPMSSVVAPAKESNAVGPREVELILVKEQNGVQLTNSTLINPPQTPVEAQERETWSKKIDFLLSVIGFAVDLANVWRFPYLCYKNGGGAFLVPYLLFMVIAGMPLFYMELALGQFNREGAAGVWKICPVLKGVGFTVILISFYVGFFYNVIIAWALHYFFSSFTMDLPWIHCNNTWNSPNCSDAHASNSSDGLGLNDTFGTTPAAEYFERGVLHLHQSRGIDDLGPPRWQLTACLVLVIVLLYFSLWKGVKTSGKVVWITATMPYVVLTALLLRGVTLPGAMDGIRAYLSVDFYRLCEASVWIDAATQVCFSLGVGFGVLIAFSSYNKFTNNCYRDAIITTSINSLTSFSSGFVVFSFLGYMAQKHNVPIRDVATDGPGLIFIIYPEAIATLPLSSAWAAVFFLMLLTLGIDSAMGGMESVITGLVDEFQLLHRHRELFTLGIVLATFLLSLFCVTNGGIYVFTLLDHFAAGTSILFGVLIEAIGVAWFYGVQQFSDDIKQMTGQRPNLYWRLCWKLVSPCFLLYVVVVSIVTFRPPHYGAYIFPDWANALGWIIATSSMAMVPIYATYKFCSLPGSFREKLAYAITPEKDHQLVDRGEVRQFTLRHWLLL
Chain of Sodium-dependent dopamine transporter (P23977 whole entry): as above
Chain of D(2) dopamine receptor (P61169 whole entry): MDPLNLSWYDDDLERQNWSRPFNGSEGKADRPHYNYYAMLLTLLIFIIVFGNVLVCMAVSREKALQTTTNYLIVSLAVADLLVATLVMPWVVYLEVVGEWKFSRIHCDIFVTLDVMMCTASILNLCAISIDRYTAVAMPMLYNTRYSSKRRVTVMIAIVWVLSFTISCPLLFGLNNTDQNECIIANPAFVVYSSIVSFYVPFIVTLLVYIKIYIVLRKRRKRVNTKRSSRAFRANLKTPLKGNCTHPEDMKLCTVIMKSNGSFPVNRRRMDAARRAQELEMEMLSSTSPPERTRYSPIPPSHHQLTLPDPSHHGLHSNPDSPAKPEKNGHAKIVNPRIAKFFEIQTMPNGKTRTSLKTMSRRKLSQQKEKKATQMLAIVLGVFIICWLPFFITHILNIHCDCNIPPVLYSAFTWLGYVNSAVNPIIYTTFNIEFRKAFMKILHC
Chain of D(2) dopamine receptor (Rattus norvegicus) (P61169 whole entry): as above
Chain of Serotonin 2 (5-HT2) receptor (Rattus norvegicus) (P08909 whole entry, looked up): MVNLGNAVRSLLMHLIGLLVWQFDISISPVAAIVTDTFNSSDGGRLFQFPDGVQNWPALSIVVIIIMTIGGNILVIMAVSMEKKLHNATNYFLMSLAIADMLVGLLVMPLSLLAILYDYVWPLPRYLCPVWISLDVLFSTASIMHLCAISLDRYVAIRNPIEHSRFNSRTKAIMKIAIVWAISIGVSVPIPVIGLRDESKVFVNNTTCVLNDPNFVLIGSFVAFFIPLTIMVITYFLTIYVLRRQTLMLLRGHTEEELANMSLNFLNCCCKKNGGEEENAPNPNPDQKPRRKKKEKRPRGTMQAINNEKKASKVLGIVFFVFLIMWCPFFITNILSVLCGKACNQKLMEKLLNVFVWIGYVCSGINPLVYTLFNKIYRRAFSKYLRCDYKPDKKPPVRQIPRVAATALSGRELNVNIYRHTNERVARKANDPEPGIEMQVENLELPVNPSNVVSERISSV
Chain of Serotonin 2 (5-HT2) receptor (Rattus norvegicus) (P14842 whole entry, looked up): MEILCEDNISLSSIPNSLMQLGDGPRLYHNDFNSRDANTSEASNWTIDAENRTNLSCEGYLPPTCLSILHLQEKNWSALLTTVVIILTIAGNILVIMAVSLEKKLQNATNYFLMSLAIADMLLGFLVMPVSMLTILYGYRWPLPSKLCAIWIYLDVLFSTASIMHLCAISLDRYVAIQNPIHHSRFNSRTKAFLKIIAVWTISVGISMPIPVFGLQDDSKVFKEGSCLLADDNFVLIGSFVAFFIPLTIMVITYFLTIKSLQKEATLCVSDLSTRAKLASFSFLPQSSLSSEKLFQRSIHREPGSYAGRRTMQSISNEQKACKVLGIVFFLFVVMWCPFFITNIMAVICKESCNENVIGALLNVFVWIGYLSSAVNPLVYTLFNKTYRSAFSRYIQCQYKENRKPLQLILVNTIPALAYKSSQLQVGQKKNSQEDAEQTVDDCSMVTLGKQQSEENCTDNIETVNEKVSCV
Chain of Serotonin 2 (5-HT2) receptor (Rattus norvegicus) (P30994 whole entry, looked up): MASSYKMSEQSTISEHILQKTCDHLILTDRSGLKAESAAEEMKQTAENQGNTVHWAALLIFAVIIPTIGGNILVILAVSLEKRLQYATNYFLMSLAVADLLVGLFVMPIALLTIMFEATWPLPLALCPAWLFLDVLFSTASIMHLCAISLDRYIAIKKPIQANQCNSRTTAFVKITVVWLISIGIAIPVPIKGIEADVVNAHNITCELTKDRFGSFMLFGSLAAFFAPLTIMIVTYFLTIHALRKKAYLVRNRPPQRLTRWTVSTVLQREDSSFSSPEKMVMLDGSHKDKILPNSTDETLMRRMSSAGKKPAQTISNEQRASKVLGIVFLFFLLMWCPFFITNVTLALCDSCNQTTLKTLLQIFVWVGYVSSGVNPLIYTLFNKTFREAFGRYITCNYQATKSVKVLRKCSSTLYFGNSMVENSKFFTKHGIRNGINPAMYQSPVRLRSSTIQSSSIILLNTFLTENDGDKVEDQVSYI

O=[N+]([O-])c1ccc([C@@H]2CN3CCC[C@H]3c3ccccc32)cc1
ED50 at 30 mg/kg (Mus musculus [1]): > 30 mg/kg
ED50 (Mus musculus [2]): > 30 mg/kg
behavior (Mus musculus [3]): Weak
inhibition [4]: 21%
inhibition [5]: 10%
inhibition [6]: 25%

Cl.c1ccc([C@@H]2CN3CCC[C@H]3c3ccccc32)cc1
ED50 at 30 mg/kg (Mus musculus [1]): > 30 mg/kg
Ki [7]: 160 nM

C[C@H]1[C@@H](c2ccccc2)c2ccccc2[C@@H]2CCCN21
ED50 (Mus musculus [8]): inactive
ED50 (Mus musculus [2]): > 60 mg/kg
behavior (Mus musculus [3]): Weak
inhibition [4]: 3%
inhibition [5]: 0%
inhibition [6]: 3%

Br.Fc1ccc([C@@H]2CN3CCC[C@@H]3c3cc(F)ccc32)cc1
Ki [9]: 7.4 nM
Ki (D(1A) dopamine receptor): 183 nM
Ki (D(2) dopamine receptor): 241 nM
ED50 (Mus musculus [10]): 0.05 mg/kg
ED50 (Mus musculus [2]): > 30 mg/kg
behavior (Mus musculus [3]): Partial stimulant
inhibition [11]: 0%
inhibition [12]: -6%
Ki [7]: 7.7 nM
Ki [13]: 0.55 nM
Ki [14]: 536 nM
inhibition [15]: 25%

c1ccc2c(c1)CCN1CCC[C@@H]21
ED50 (Mus musculus [16]): inactive
ED50 (Mus musculus [17]): inactive
behavior (Mus musculus [18]): Weak/Overt convulsant
Inhibition (Rattus norvegicus [19]): 18%
inhibition [5]: 1%
inhibition [6]: -10%

Br.Oc1cc2c(cc1O)[C@H]1CCCN1C[C@H]2c1ccccc1
inhibition [20]: 46%
Ki (D(1A) dopamine receptor): 106 nM
inhibition [21]: 20%
ED50 (Mus musculus [10]): 0.53 mg/kg
ED50 (Mus musculus [2]): 0.87 mg/kg
behavior (Mus musculus [22]): Stimulant
inhibition [11]: 0%
Ki [7]: 43.5 nM
Ki [13]: 10.5 nM
Ki [14]: 87 nM
inhibition [15]: 21%

Br.Oc1ccc([C@@H]2CN3CCC[C@@H]3c3ccccc32)cc1O
Ki (D(1A) dopamine receptor): > 1000 nM
inhibition [21]: 5%
ED50 (Mus musculus [10]): 0.11 mg/kg
ED50 (Mus musculus [2]): 0.19 mg/kg
behavior (Mus musculus [22]): Stimulant
inhibition [11]: 0%
Ki [7]: 10.1 nM
Ki [13]: 0.81 nM
Ki [14]: 675 nM
inhibition [15]: 26%

C[C@@]12CCCN1C[C@H](c1ccccc1)c1ccccc12
ED50 (Mus musculus [10]): 3.8 mg/kg
ED50 (Mus musculus [2]): 9.2 mg/kg
behavior (Mus musculus [18]): Weak/Overt convulsant
Ki [7]: 40 nM
Ki [13]: 24 nM

c1ccc([C@@]23CCCN2CCc2ccccc23)cc1
ED50 (Mus musculus [8]): inactive
ED50 (Mus musculus [2]): > 60 mg/kg
behavior (Mus musculus [18]): Weak/Overt convulsant
inhibition [4]: 0%
inhibition [5]: 4%
inhibition [6]: 4%

c1ccc([C@@H]2CN3CC[C@@H]4CCCC[C@@]43c3ccccc32)cc1
ED50 (Mus musculus [17]): inactive
ED50 (Mus musculus [8]): inactive
behavior (Mus musculus [3]): Weak
inhibition [4]: 33%
inhibition [5]: 0%
inhibition [6]: 4%

Br.COc1cc2c(cc1OC)[C@@H]1CCCN1C[C@H]2c1ccccc1
Ki (D(1A) dopamine receptor): 452 nM
Ki (D(2) dopamine receptor): 400 nM
ED50 (Mus musculus [16]): inactive
ED50 at 30 mg/kg (Mus musculus [1]): > 30 mg/kg
Inhibition (Rattus norvegicus [23]): 16%
inhibition [24]: 10%
Ki [7]: 106 nM
behavior (Mus musculus [25]): Convulsant

F[C@@]1(c2ccccc2)CN2CCC[C@H]2c2ccccc21
ED50 at 30 mg/kg (Mus musculus [1]): > 30 mg/kg
ED50 (Mus musculus [2]): > 30 mg/kg
behavior (Mus musculus [18]): Weak/Overt convulsant
inhibition [4]: 22%
inhibition [6]: -3%
Ki [13]: ~100 nM
